Experimental data from article PMC8903082 (Journal of medicinal chemistry, 2020).

What was measured:
red blood cells of mice = assay: Hemolytic assay; assay type: cell-based; settings: 37 °C, 1 h, testing range up to 250 μg/mL
MRSA [1] = assay: Drug resistance study; assay type: cell-based, Staphylococcus aureus; settings: 13 passages
MRSA [2] = assay: Time-kill study, MRSA; assay type: cell-based, Staphylococcus aureus; settings: concentrations of 24 and 48 μg/mL
Outline: (§1)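 Overnight TSB cultures (37 °C, shaking) were subcultured 6 h to mid-log phase. Suspensions at 10^6 CFU/mL were exposed to the test compound at 37 °C for 10, 30, 60 and 120 min (E. coli 12, 24, 48 μg/mL; MRSA 6, 12, 24, 48 μg/mL). Untreated bacteria served as controls. Samples were diluted (MRSA 10^2-fold, E. coli 10^4-fold) and plated on TSB agar for 20 h at 37 °C. Colonies were counted against time. Three repeats.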

E. coli [3] = assay: TEM study, E. coli; assay type: cell-based, Escherichia coli; settings: 12 μg/mL, 2 h
Outline: (§2)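 Cells were prepared at 10^6 CFU/mL as for MIC testing and treated with the test compound for 2 h at 37 °C; untreated controls ran alongside. Cells were pelleted, washed three times in PBS and resuspended in deionised water. They were dropped on grids, blotted, dried 30 s at 50 °C under vacuum, and imaged by TEM at 60 kV.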

E. coli [4] = assay: Time-kill study, E. coli; assay type: cell-based, Escherichia coli; settings: concentrations of 24 and 48 μg/mL
Outline: as §1

MRSA [5] = assay: TEM study, MRSA; assay type: cell-based, Staphylococcus aureus; settings: 6 μg/mL, 2 h
Outline: as §2

E. coli [6] = assay: Fluorescence microscopy; assay type: cell-based, Escherichia coli; settings: 2 × MIC, 2 h
MRSA [7] = assay type: cell-based, Staphylococcus aureus; settings: not told
[8] = test system: E. coli biofilm formation; assay: Biofilm prevention study; assay type: cell-based; settings: Escherichia coli, 48 h, read-out: Inhibition of E. coli biofilm formation
E. coli [9] = assay: Membrane depolarization study, DiSC3; assay type: cell-based, Escherichia coli; settings: 0.5 ×, 1 ×, 2 × and 4 × MIC
E. coli [10] = assay: Inner membrane permeabilization; assay type: cell-based, Escherichia coli; settings: 2-fold MIC
Outline: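 Mid-log E. coli was pelleted at 1000g, washed three times and resuspended to 10^6 CFU/mL in 5 mM HEPES/5 mM glucose (1:1). It was mixed with PI from a 10 μM solution. Fluorescence (ex 535, em 617 nm) was read every 2 min for about 8 min. The test compound was then added and reading continued for 12 min. The negative control received water. Three repeats.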

MRSA [11] = assay: Fluorescence microscopy; assay type: cell-based, Staphylococcus aureus; settings: 2 × MIC, 2 h

## NCCCC[C@@H](CN1CC(=O)N(c2ccc(N3CN(C[C@H](CCCCN)NC(=O)CC45C[C@H]6C[C@@H](C4)C[C@@H](C5)C6)CC3=O)cc2)C1)NC(=O)CC12C[C@H]3C[C@@H](C1)C[C@@H](C2)C3 [Compound 7, N,N'-((2S,2'S)-(1,4-Phenylenebis(4-oxoimidazolidine-3,1-diyl))-bis(6-aminohexane-1,2-diyl))bis(2-((3S,5S,7S)-adamantan-1-yl)-acetamide)]
Red blood cells of mice
  Hemolysis (HC50): >250 µg/mL

## NCCCC(=O)N[C@@H](Cc1ccccc1)CN1CC(=O)N(c2ccc(N3CN(C[C@H](Cc4ccccc4)NC(=O)CCCN)CC3=O)cc2)C1 [Compound 9, N,N'-((2S,2'S)-(1,4-Phenylenebis(4-oxoimidazolidine-3,1-diyl))-bis(3-phenylpropane-1,2-diyl))bis(4-aminobutanamide)]
Red blood cells of mice
  Hemolysis (HC50): >250 µg/mL

## CCCCCCCCCCCCCCCC(=O)N[C@@H](CCCCN)CN1CC(=O)N(c2ccc(N3CN(C[C@H](CCCCN)NC(=O)CCCCCCCCCCCCCCC)CC3=O)cc2)C1 [Compound 6, N,N'-((2S,2'S)-(1,4-Phenylenebis(4-oxoimidazolidine-3,1-diyl))-bis(6-aminohexane-1,2-diyl))dipalmitamide]
Red blood cells of mice
  Hemolysis (HC50): >250 µg/mL

## NCCCC[C@@H](CN1CC(=O)N(c2ccc(N3CN(C[C@H](CCCCN)NC(=O)Cc4ccc5ccccc5c4)CC3=O)cc2)C1)NC(=O)Cc1ccc2ccccc2c1 [Compound 8, N,N'-((2S,2'S)-(1,4-Phenylenebis(4-oxoimidazolidine-3,1-diyl))-bis(6-aminohexane-1,2-diyl))bis(2-(naphthalen-2-yl)acetamide)]
Red blood cells of mice
  Hemolysis (HC50): >250 µg/mL

## CCn1cc(C(=O)O)c(=O)c2cc(F)c(N3CCNCC3)cc21 [norfloxacin, reference compound]
MRSA [1]
  Fold increase in MIC toward MRSA: more than 22 fold

## CCCCCCCC(=O)N[C@@H](CCCCN)CN1CC(=O)N(c2ccc(N3CN(C[C@H](CCCCN)NC(=O)CCCCCCC)CC3=O)cc2)C1 [Compound 2, N,N'-((2S,2'S)-(1,4-Phenylenebis(4-oxoimidazolidine-3,1-diyl))-bis(6-aminohexane-1,2-diyl))dioctan amide]
Red blood cells of mice
  Hemolysis (HC50): >250 µg/mL

## CCCCCCCCCCCC(=O)N[C@@H](CCCCN)CN1CC(=O)N(c2ccc(N3CN(C[C@H](CCCCN)NC(=O)CCCCCCCCCCC)CC3=O)cc2)C1 [Compound 4, N,N'-((2S,2'S)-(1,4-Phenylenebis(4-oxoimidazolidine-3,1-diyl))-bis(6-aminohexane-1,2-diyl))didodecanamide]
Red blood cells of mice
  Hemolysis (HC50): >250 µg/mL

## CCCCCCCCCCCCCC(=O)N[C@@H](CCCCN)CN1CC(=O)N(c2ccc(N3CN(C[C@H](CCCCN)NC(=O)CCCCCCCCCCCCC)CC3=O)cc2)C1 [Compound 5, N,N'-((2S,2'S)-(1,4-Phenylenebis(4-oxoimidazolidine-3,1-diyl))-bis(6-aminohexane-1,2-diyl))ditetradecanamide]
Red blood cells of mice
  Hemolysis (HC50): >250 µg/mL

## CCCCCCCCCC(=O)N[C@@H](CCCCN)CN1CC(=O)N(c2ccc(N3CN(C[C@H](CCCCN)NC(=O)CCCCCCCCC)CC3=O)cc2)C1 [Compound 3, N,N'-((2S,2'S)-(1,4-Phenylenebis(4-oxoimidazolidine-3,1-diyl))-bis(6-aminohexane-1,2-diyl))bis(decanamide)]
MRSA [2]
  Time to thoroughly eliminate MRSA: ≤ 60 min
E. coli [3]
  Cell membrane morphology of E. coli (TEM): their membrane was all dispersed
E. coli [4]
  Time required for eradicating E. coli: 30 min
MRSA [5]
  Cell membrane morphology of MRSA (TEM): their membrane was all dispersed
E. coli [6]
  DAPI/PI staining of E. coli (membrane integrity): blue and red fluorescence were all observed
MRSA [7]
  Inner membrane permeabilization of MRSA (PI fluorescence): permeabilized fast
[8]
  inhibition at 3 µg/mL: > 55%
E. coli [9]
  Membrane depolarization, DiSC3(5) fluorescence intensity: increase in a concentration-dependent manner
E. coli [10]
  Inner membrane permeabilization of E. coli (PI fluorescence): permeabilized fast
MRSA [11]
  DAPI/PI staining of MRSA (membrane integrity): blue and red fluorescence were all observed
Red blood cells of mice
  Hemolysis (HC50): >250 µg/mL
MRSA [1]
  Fold increase in MIC toward MRSA: remained almost unchanged

## CCCCCCCCCC(=O)N[C@@H](Cc1ccccc1)CN1CC(=O)N(c2ccc(N3CN(C[C@H](Cc4ccccc4)NC(=O)CCCCCCCCC)CC3=O)cc2)C1 [Compound 10, N,N'-((2S,2'S)-(1,4-Phenylenebis(4-oxoimidazolidine-3,1-diyl))-bis(3-phenylpropane-1,2-diyl))bis(decanamide)]
Red blood cells of mice
  Hemolysis (HC50): >250 µg/mL

## CCCCCC(=O)N[C@@H](CCCCN)CN1CC(=O)N(c2ccc(N3CN(C[C@H](CCCCN)NC(=O)CCCCC)CC3=O)cc2)C1 [Compound 1, N,N'-((2S,2'S)-(1,4-Phenylenebis(4-oxoimidazolidine-3,1-diyl))-bis(6-aminohexane-1,2-diyl))dihexan amide]
Red blood cells of mice
  Hemolysis (HC50): >250 µg/mL

## CCCCCCCCCC(=O)N[C@@H](CCCCN)CNCC(=O)Nc1ccc(NC(=O)CNC[C@H](CCCCN)NC(=O)CCCCCCCCC)cc1 [Compound 11, N,N'-((2S,2'S)-(((1,4-Phenylenebis(azanediyl))bis(2-oxoethane-2,1-diyl))bis(azanediyl))bis(6-aminohexane-1,2-diyl))bis-(decanamide)]
Red blood cells of mice
  Hemolysis (HC50): >250 µg/mL
